≈ marks a conversion by molar mass, not a printed value.
Experiments:
[1] = test system: Escherichia coli; assay: Minimum inhibitory concentration against Escherichia coli; type: functional
Summary of the method: (§1)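 Agar dilution MIC in μg/mL. […] Organisms not run are marked not tested.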

[2] = test system: Streptococcus pneumoniae; assay: Minimum inhibitory concentration against Streptococcus pneumoniae; type: functional; summary of the method: as §1
[3] = test system: Klebsiella pneumoniae; assay: Minimum inhibitory concentration against Klebsiella pneumoniae; type: functional; summary of the method: as §1
[4] = test system: Salmonella typhi; assay: Minimum inhibitory concentration against Salmonella typhi; type: functional, Salmonella enterica subsp. enterica serovar Typhi; conditions: Salmonella enterica
[5] = test system: Streptococcus pyogenes; assay: Minimum inhibitory concentration against Streptococcus pyogenes; type: functional; summary of the method: as §1
[6] = test system: Klebsiella aerogenes; assay: Minimum inhibitory concentration against Enterobacter aerogenes; type: functional; summary of the method: as §1
[7] = test system: Staphylococcus aureus; assay: Minimum inhibitory concentration against Staphylococcus aureus; type: functional; summary of the method: as §1
[8] = test system: Haemophilus influenzae; assay: (§2) Minimum inhibitory concentration against Haemophilus influenzae; type: functional; summary of the method: as §1
[9] = test system: Haemophilus influenzae; assay: as §2; type: functional; summary of the method: as §1; remark: listed apart in the source

Compound	MIC [1]	MIC [2]	MIC [3]	MIC [4]	MIC [5]	MIC [6]	MIC [7]	MIC [8]	MIC [9]
O=C(CSc1nccs1)N[C@@H]1C(=O)N2C(C(=O)O)=C(Cl)CS[C@H]12	32 µg/mL (≈ 81.7 µM)	0.5 µg/mL (≈ 1.28 µM)	16 µg/mL (≈ 40.8 µM)	16 µg/mL (≈ 40.8 µM)	0.25 µg/mL (≈ 0.638 µM)	> 128 µg/mL	1 µg/mL (≈ 2.55 µM)	–	–
O=C(Cc1noc(C(Cl)(Cl)Cl)n1)N[C@@H]1C(=O)N2C(C(=O)O)=CCS[C@H]12	32 µg/mL (≈ 74.8 µM)	2 µg/mL (≈ 4.68 µM)	32 µg/mL (≈ 74.8 µM)	16 µg/mL (≈ 37.4 µM)	2 µg/mL (≈ 4.68 µM)	128 µg/mL (≈ 299 µM)	2 µg/mL (≈ 4.68 µM)	16 µg/mL (≈ 37.4 µM)	32 µg/mL (≈ 74.8 µM)
O=C(Cc1ccc(F)cc1)N[C@@H]1C(=O)N2C(C(=O)O)=C(Cl)CS[C@H]12	32 µg/mL (≈ 86.3 µM)	0.125 µg/mL (≈ 0.337 µM)	32 µg/mL (≈ 86.3 µM)	16 µg/mL (≈ 43.2 µM)	0.06 µg/mL (≈ 0.162 µM)	> 128 µg/mL	0.5 µg/mL (≈ 1.35 µM)	1 µg/mL (≈ 2.7 µM)	4 µg/mL (≈ 10.8 µM)
Nc1ccc(CC(=O)N[C@@H]2C(=O)N3C(C(=O)O)=C(Cl)CS[C@H]23)cc1	16 µg/mL (≈ 43.5 µM)	0.125 µg/mL (≈ 0.34 µM)	2 µg/mL (≈ 5.44 µM)	2 µg/mL (≈ 5.44 µM)	0.06 µg/mL (≈ 0.163 µM)	128 µg/mL (≈ 348 µM)	0.5 µg/mL (≈ 1.36 µM)	0.5 µg/mL (≈ 1.36 µM)	1 µg/mL (≈ 2.72 µM)
O=C(COc1ccc(Cl)cc1)N[C@@H]1C(=O)N2C(C(=O)O)=C(Cl)CS[C@H]12	> 128 µg/mL	0.03 µg/mL (≈ 0.0744 µM)	> 128 µg/mL	> 128 µg/mL	0.03 µg/mL (≈ 0.0744 µM)	> 128 µg/mL	0.125 µg/mL (≈ 0.31 µM)	1 µg/mL (≈ 2.48 µM)	1 µg/mL (≈ 2.48 µM)
COc1ccc(OCC(=O)N[C@@H]2C(=O)N3C(C(=O)O)=C(Cl)CS[C@H]23)cc1	> 128 µg/mL	0.125 µg/mL (≈ 0.313 µM)	> 128 µg/mL	> 128 µg/mL	0.06 µg/mL (≈ 0.15 µM)	> 128 µg/mL	0.25 µg/mL (≈ 0.627 µM)	2 µg/mL (≈ 5.01 µM)	2 µg/mL (≈ 5.01 µM)
O=C(CSc1nc[nH]n1)N[C@@H]1C(=O)N2C(C(=O)O)=C(Cl)CS[C@H]12	16 µg/mL (≈ 42.6 µM)	2 µg/mL (≈ 5.32 µM)	16 µg/mL (≈ 42.6 µM)	16 µg/mL (≈ 42.6 µM)	0.5 µg/mL (≈ 1.33 µM)	> 128 µg/mL	4 µg/mL (≈ 10.6 µM)	4 µg/mL (≈ 10.6 µM)	4 µg/mL (≈ 10.6 µM)
COc1ccccc1CC(=O)N[C@@H]1C(=O)N2C(C(=O)O)=C(Cl)CS[C@H]12	> 128 µg/mL	1 µg/mL (≈ 2.61 µM)	> 128 µg/mL	> 128 µg/mL	1 µg/mL (≈ 2.61 µM)	> 128 µg/mL	1 µg/mL (≈ 2.61 µM)	1 µg/mL (≈ 2.61 µM)	2 µg/mL (≈ 5.22 µM)
O=C(Cc1ccc(Cl)cc1)N[C@@H]1C(=O)N2C(C(=O)O)=C(Cl)CS[C@H]12	64 µg/mL (≈ 165 µM)	0.125 µg/mL (≈ 0.323 µM)	128 µg/mL (≈ 331 µM)	64 µg/mL (≈ 165 µM)	0.06 µg/mL (≈ 0.155 µM)	> 128 µg/mL	0.25 µg/mL (≈ 0.646 µM)	0.5 µg/mL (≈ 1.29 µM)	1 µg/mL (≈ 2.58 µM)
Cc1nc(CC(=O)N[C@@H]2C(=O)N3C(C(=O)O)=C(Cl)CS[C@H]23)c(-c2ccccc2)s1	> 128 µg/mL	0.06 µg/mL (≈ 0.133 µM)	> 128 µg/mL	> 128 µg/mL	0.015 µg/mL (≈ 0.0333 µM)	> 128 µg/mL	0.125 µg/mL (≈ 0.278 µM)	32 µg/mL (≈ 71.1 µM)	32 µg/mL (≈ 71.1 µM)
O=C(Cc1csc2ccc(Cl)cc12)N[C@@H]1C(=O)N2C(C(=O)O)=CCS[C@H]12	128 µg/mL (≈ 313 µM)	–	128 µg/mL (≈ 313 µM)	> 128 µg/mL	0.03 µg/mL (≈ 0.0734 µM)	–	0.125 µg/mL (≈ 0.306 µM)	–	–
O=C(Cc1noc(C(Cl)(Cl)Cl)n1)N[C@@H]1C(=O)N2C(C(=O)O)=C(Cl)CS[C@H]12	64 µg/mL (≈ 138 µM)	0.5 µg/mL (≈ 1.08 µM)	16 µg/mL (≈ 34.6 µM)	16 µg/mL (≈ 34.6 µM)	0.25 µg/mL (≈ 0.541 µM)	> 128 µg/mL	2 µg/mL (≈ 4.33 µM)	4 µg/mL (≈ 8.66 µM)	4 µg/mL (≈ 8.66 µM)
COc1ccc(CC(=O)N[C@@H]2C(=O)N3C(C(=O)O)=C(Cl)CS[C@H]23)cc1OC	128 µg/mL (≈ 310 µM)	0.06 µg/mL (≈ 0.145 µM)	128 µg/mL (≈ 310 µM)	128 µg/mL (≈ 310 µM)	0.3 µg/mL (≈ 0.727 µM)	> 128 µg/mL	0.25 µg/mL (≈ 0.606 µM)	0.5 µg/mL (≈ 1.21 µM)	1 µg/mL (≈ 2.42 µM)
O=Cc1ccc(OCC(=O)N[C@@H]2C(=O)N3C(C(=O)O)=C(Cl)CS[C@H]23)cc1	> 128 µg/mL	0.03 µg/mL (≈ 0.0756 µM)	> 128 µg/mL	> 128 µg/mL	0.015 µg/mL (≈ 0.0378 µM)	> 128 µg/mL	0.25 µg/mL (≈ 0.63 µM)	1 µg/mL (≈ 2.52 µM)	2 µg/mL (≈ 5.04 µM)
